Tests used:
[1] = target: Phospholipase D1 (Homo sapiens) (UniProt Q13393); assay: Inhibition of PLD1 in human Calu-1 cells assessed as reduction in d9-phosphobutanol formation by mass spectrometry-based transphosphatidylation assay
Phospholipase D1 = target: T1, Phospholipase D1 (Homo sapiens, UniProt Q13393); assay: Inhibition of PLD1 (unknown origin) expressed in human HEK cells by immunoprecipitation assay; assay type: cell-based
T1 sequence (Q13393 whole entry): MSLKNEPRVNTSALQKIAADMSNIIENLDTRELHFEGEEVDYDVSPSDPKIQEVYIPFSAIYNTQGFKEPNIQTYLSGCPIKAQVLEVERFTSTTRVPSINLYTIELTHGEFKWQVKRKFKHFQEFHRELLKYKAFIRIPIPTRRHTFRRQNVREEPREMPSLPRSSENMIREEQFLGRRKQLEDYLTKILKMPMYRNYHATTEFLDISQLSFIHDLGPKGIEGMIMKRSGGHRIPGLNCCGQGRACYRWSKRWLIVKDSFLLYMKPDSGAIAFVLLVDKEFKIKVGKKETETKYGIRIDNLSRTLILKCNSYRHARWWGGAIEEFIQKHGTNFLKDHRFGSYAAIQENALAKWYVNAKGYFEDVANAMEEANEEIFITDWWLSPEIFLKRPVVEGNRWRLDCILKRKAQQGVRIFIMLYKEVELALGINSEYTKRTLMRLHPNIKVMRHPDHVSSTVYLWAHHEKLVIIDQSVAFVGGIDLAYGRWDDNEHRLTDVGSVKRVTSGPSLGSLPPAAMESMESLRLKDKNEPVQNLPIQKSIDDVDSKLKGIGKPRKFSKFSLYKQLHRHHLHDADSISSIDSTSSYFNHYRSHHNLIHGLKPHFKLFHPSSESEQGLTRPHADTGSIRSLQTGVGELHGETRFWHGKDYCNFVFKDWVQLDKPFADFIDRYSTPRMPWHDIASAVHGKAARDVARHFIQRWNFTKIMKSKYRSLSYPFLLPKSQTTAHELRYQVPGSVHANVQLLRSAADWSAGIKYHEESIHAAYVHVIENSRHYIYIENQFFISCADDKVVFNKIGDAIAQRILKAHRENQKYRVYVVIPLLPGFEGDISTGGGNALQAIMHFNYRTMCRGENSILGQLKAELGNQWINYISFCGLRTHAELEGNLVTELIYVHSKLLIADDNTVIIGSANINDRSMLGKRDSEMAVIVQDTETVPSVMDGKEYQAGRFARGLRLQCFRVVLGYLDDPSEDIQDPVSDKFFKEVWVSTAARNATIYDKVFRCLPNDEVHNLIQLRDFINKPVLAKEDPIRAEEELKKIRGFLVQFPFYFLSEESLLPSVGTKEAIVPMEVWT

[2] = Plasma protein binding in rat assessed as unbound fraction; assay type: ADME, cell-free
[3] = Oral bioavailability in rat; assay type: ADME, organism-based; conditions: in vivo
Procedure, shortened: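 Rat oral PK, average of two experiments with n = 3 rats each; formulation HPMC/Tween.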

Compound `C[C@@H]1CN(C(=O)[C@H](C)N2CCC(n3c(=O)[nH]c4ccccc43)CC2)C[C@@H](C)N1` has an IC50 [1] of 6 nM, an IC50 (Phospholipase D1) of 44 nM and a Fu [2] of 10.8%. For the same compound, the bioavailability [3] was 21%.
